Bioassay records from PubChem.
Only some compounds are listed: those with a hit (about 2.2% of all), similar ones and a draw of the others.
Ba/F3 V617F tox – lowers viability of Ba/F3 cells expressing EpoR and JAK2V617F | AID 1446 | ATP luminescence | 220,000 tested, 1.1% active | inhibition, % at 5.6 µM;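 active = inhibition above the campaign mean plus 3 SD over all tested compounds, cut at about 24% in these data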;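 also: cytokine-independent growth of Ba/F3 cells driven by EpoR plus mutant JAK2; 0% = DMSO-treated cells and 100% = JAK inhibitor I control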
BaF3 parental – reduces parental Ba/F3 cell viability, JAK2V617F counter-screen. CellTiter-Glo ATP luminescence. inhibition, % at 5.6 µM. 220,000 tested, 1.1% active. AID 1486;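 active = inhibition above a per-campaign cutoff, the mean inhibition of all tested compounds plus 3 SD, cut at about 27% in these data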;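 also: 0% = DMSO wells and 100% = JAK Inhibitor I control wells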
IEC-6 tox – IEC-6 cytotoxicity, counter-screen for KLF5 inhibitors | luminescence viability | inhibition, % at 5 µM | 290,000 tested, 0.78% active | AID 1825; in the data active = inhibition above about 22%;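 also: 0% = plate median of test compound wells and 100% = cytotoxic reference compound wells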
APP 5UTR inh – APP translation inhibition. SH-SY5Y APP 5'UTR-luciferase reporter, luminescence. inhibition, % at 2 µM. AID 1285. 190,000 tested, 0.82% active;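 active = inhibition above a set limit, derived from the sample mean plus 3 SD, cut at about 45% in these data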
bCat nuc transl – alters nuclear translocation of beta-catenin in HeLa cells | immunofluorescence imaging | nuclear translocation activity, % at 5 µM | 190,000 tested, 0.3% active | AID 1665;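 active = nuclear translocation activity above 50% at 5 µM, with a well cell count of 50 or more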;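 also: per-cell ratio of nuclear to cytoplasmic median beta-catenin stain intensity; plate controls were DMSO negative control for no effect and GSK-3 inhibitor IX positive control for full effect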
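Technique: fluorescence imaging of beta-catenin antibody stain plus DAPI / Material: human HeLa cell line / Incubation: compound treatment 24 h, 37°C, 5% CO2 / Read-out basis: % activation of per-cell nuclear versus cytoplasmic median beta-catenin signal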
MT stabilize HCS – stabilizes microtubules in HeLa cells | % tubulin-high responders, % at 10 µM | AID 2205 | HeLa tubulin immunostaining HCS, 24 h; share of cells brighter than vehicle mean+2SD | 200,000 tested, 0.83% active;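 active = plate Z-score above 3 for both tubulin-high and condensed-nucleus cell shares, with cell loss under 80%, at 10 µM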;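 also: anti alpha tubulin signal scored within the nucleus-defined area of each cell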
* hit, by the source's call; . = not tested or not shown.

SMILES | Ba/F3 V617F tox | BaF3 parental | IEC-6 tox | APP 5UTR inh | bCat nuc transl | MT stabilize HCS
NC(=O)c1cnn2c(-c3ccc(Cl)cc3Cl)ccnc12 | . | . | 8.4 | . | . | .
CCN(CC)N=Nc1ccc(S(=O)(=O)Nc2nc(C)cc(C)n2)cc1 | . | . | -5.9 | . | . | .
Cc1[nH]nc2c1C(c1ccccn1)N(c1ccc(Br)cc1)C2=O (centres undefined) | -1.7 | 95.5* | -0.9 | 3.3 | -4.5 | 1.6
CCC(=O)N1CCN(c2ccc(Cl)cc2NC(=O)c2cccc([N+](=O)[O-])c2)CC1 | -1.1 | 1.0 | -0.7 | -22.7 | -1.1 | 8.0
N=c1ccn(Cc2ccccc2Cl)cc1 | 81.2* | 64.8* | 5.1 | 24.5 | 1.2 | 1.2
COc1ccc(/C(O)=C2/C(=O)C(=O)N(c3ccccn3)C2c2cccc(Cl)c2)cc1 (centres undefined) | . | . | 1.2 | . | . | .
COCCCN=C1NN=C(c2cc(C)n(-c3ccccc3F)c2C)CS1 | -0.4 | 3.9 | -1.0 | -186.8 | 92.3* | 19.1*
COC(=O)c1ccc(CSc2nnc(Nc3ccccc3OC)s2)o1 | 0.2 | 40.7* | 7.7 | -20.2 | 10.7 | 33.8
CCOC(=O)C1=C(C)N=c2s/c(=C\c3cccn3C)c(=O)n2C1c1cccc(OC)c1OC (centres undefined) | -5.2 | 96.0* | -1.7 | -8.7 | . | 3.8
Cc1ccc(C(C)C)c(Oc2nnnn2-c2ccccc2)c1 | 7.7 | 5.2 | 3.7 | 17.5 | 2.0 | 32.0*
O=C(N[C@H](Cc1cc(=O)[nH]c2ccccc12)C(=O)O)c1ccc(Cl)cc1 | . | . | 1.8 | . | . | .
COc1ccc([N+](=O)[O-])cc1N(CC(=O)NCCSc1ccc(C)cc1)S(C)(=O)=O | 2.9 | -2.9 | -2.0 | 4.2 | 0.2 | 3.5
O=C(Nc1ccc(Cl)cc1C(F)(F)F)C(Sc1nnc(-c2cccs2)o1)c1ccccc1 (centres undefined) | -1.0 | 5.0 | 8.2 | -29.6 | 32.7 | 14.3*
Cc1ccc(-c2nc3cnccn3c2Nc2ccc3c(c2)OCO3)o1 | -4.0 | 0.8 | -7.0 | 9.3 | 2.1 | 2.6
COc1ccc(OC)c(C(C)NC(=O)c2ccco2)c1 (centres undefined) | -3.8 | 3.1 | -2.1 | -10.7 | 2.7 | 25.9*
COC(=O)c1sccc1NC(=O)c1cc(-c2cccc(C)c2)nc2ccccc12 | 4.1 | 8.5 | 1.5 | -9.3 | -3.6 | 15.0
COc1ccc(/C=N/NC(=O)CCC(=O)Nc2ccccc2)cc1OC | -3.0 | 1.3 | -2.3 | -6.1 | 0.3 | 2.1
C=CCn1c(=O)c(C(=O)NCCN(CC)CC)c(O)c2ccccc21 | -1.2 | 46.5* | 6.2 | -1.9 | -3.0 | 3.6
COc1ccc(NC(=O)C(Cl)=C(Cl)Cl)cn1 | 0.6 | -3.3 | 12.5 | 29.6 | -0.1 | 5.5
Cn1c(O)c(N=NC(=O)CNC(=O)c2cccnc2)c2ccccc21 | . | . | 3.8 | . | . | .
N#CCCN1CCN(C(=S)c2ccc(-c3ccc(Cl)cc3)o2)CC1 | -2.4 | 93.1* | -5.4 | 5.4 | 5.0 | 3.0
COc1ccccc1C(c1c(N)n(C)c(=O)n(C)c1=O)C(C)[N+](=O)[O-] (centres undefined) | -3.6 | 3.4 | -7.5 | . | 0.0 | .
Cc1ccc2nc(/C(C#N)=C\c3ccc([N+](=O)[O-])o3)[nH]c2c1 | 9.4 | -1.7 | 0.8 | 5.9 | . | 61.7
CC1=NNC(=O)/C1=C\c1cn(-c2ccccc2)nc1-c1ccc(F)cc1 | 4.0 | 7.9 | -2.4 | 9.6 | 5.0 | 22.1*
CCOC(=O)C(=CNc1cc(C)nn1-c1ccc(C)cc1)C(=O)OCC | 23.7* | 16.6 | 9.7 | 21.8 | -4.4 | 1.9
SMILES | Ba/F3 V617F tox | BaF3 parental | IEC-6 tox | APP 5UTR inh | bCat nuc transl | MT stabilize HCS
CC(=O)Nc1ccccc1NC(=O)C(F)(F)F | -2.7 | 1.0 | 2.7 | -22.6 | -4.7 | 3.8
COC(=O)c1sc2ccccc2c1-n1cccc1C(=O)C(=O)Nc1ccc(OC)cc1 | -1.6 | -1.4 | 2.5 | 16.1 | . | 21.9*
CC(OC(=O)C1=NNC(=O)CC1)C(=O)Nc1ncc(Cl)cc1Cl (centres undefined) | 1.3 | 80.6* | -3.3 | 14.4 | -2.6 | 1.9
Cc1nc2ncccn2c1-c1csc(Nc2ccc(S(N)(=O)=O)cc2)n1 | . | . | -7.1 | . | . | .
NC(=O)c1sc2nc3c(c(-c4cccs4)c2c1N)CCCC3 | -0.8 | -0.3 | -10.4 | 46.2* | 0.9 | 1.8
O=[N+]([O-])c1ccc(Cl)cc1Sc1nc2ccccc2o1 | -3.7 | -1.1 | -0.4 | 13.7 | -1.4 | 3.5
N#CCCS(=O)(=O)c1nnnn1-c1ccccc1 | 25.4* | 2.8 | 7.4 | 9.4 | -3.2 | 4.1
Oc1ccc(N=Nc2ccc3c(c2)OCCO3)c2ncccc12 | 92.3* | 66.6* | 3.2 | . | -4.4 | .
COc1cc(C(=O)OCC(=O)c2cc(C)n(C)c2C)cc(OC)c1OC | 0.1 | -1.6 | -5.7 | -2.6 | 68.6* | 2.3
Cc1ccc(-c2ccc(=O)n(CC(=O)N3CCN(c4cc(Cl)ccc4C)CC3)n2)cc1 | 1.9 | 10.8 | 0.3 | 2.2 | -3.4 | 1.7
CCOC(=O)/C=c1\s/c(=C\c2ccccc2C)c(=O)n1CC(=O)NCc1ccc2c(c1)OCO2 | 2.6 | 8.8 | 3.1 | 4.8 | 4.7 | 22.5*
CC(C)(C)c1ccc(C(=O)N2CCCCCC2=O)cc1 | -1.1 | 5.0 | 0.4 | 56.9* | -1.4 | 2.9
CC(C)(C)CN1CCN(Cc2cccnc2)CC1CCO (centres undefined) | . | . | 0.4 | . | . | .
C=CCN1CN(Cc2ccco2)CNC1=S | -3.1 | 2.6 | -3.4 | 62.0* | 0.2 | 3.9
COc1cc(C)c(Cl)cc1S(=O)(=O)N1CCSC1 | . | . | 1.0 | . | . | .
Cc1ccc(C)c(CN2CCC(n3nccc3NC(=O)CCCc3ccccc3)CC2)c1 | . | . | -1.9 | . | . | .
C#CCOCCOCCOCCNc1nc(N2CCN(C(=O)[C@H]([C@@H](C)O)n3cc(CCCCN)nn3)CC2)nc(N2CCN(C(=O)[C@H](Cc3ccc(O)cc3)n3cc(CCO)nn3)CC2)n1 | -3.6 | 62.9* | -0.3 | 9.2 | . | 5.2
COc1ccc(Cn2c(-c3ccc(Br)cc3)c[n+]3ccccc23)cc1 | 72.0* | 63.9* | 2.0 | -84.9 | -0.4 | 1.5
CC(=O)NS(=O)(=O)c1ccc(NC(=S)NC(=O)C2CCC2)cc1 | . | . | -4.1 | . | . | .
CCOC(=O)C1CCCN(C/C=C/c2ccccc2)C1 (centres undefined) | . | . | 1.1 | . | . | .
CC(=O)N1/C(=C/c2ccc(N(C)C)cc2)C(=O)c2ccccc21 | 1.6 | -7.7 | 21.3 | 81.4* | 1.8 | 19.5*
NS(=O)(=O)c1ccc(CCNc2ncnc3sccc23)cc1 | 33.1* | 43.0* | 0.6 | 17.3 | -5.3 | 5.4
O=C(O)c1ccccc1C(=O)Nc1ccc(Oc2ccc3ccccc3c2)cc1 | 45.5* | 38.0* | 14.2 | 22.0 | 1.3 | 3.8
Cc1nnn(-c2nonc2N)c1C(=O)N/N=C/c1ccccc1O | -0.1 | 6.1 | 6.2 | 64.3* | 1.6 | 4.4
CCOC(=O)c1c(NC(=O)c2ccc(S(=O)(=O)N3CCOCC3)cc2)sc2c1CCN(C)C2 | -3.5 | 32.9* | 2.0 | -2.3 | -1.4 | 5.0
Cc1cc(C(=O)COC(=O)c2nccnc2N)c(C)n1C | 2.0 | 5.7 | 4.1 | -74.2 | -1.3 | 3.7
COCCC(=O)N1CCCC(CNS(=O)(=O)c2ccc(OC)cc2)C1 (centres undefined) | 0.6 | 89.7* | 7.0 | 5.8 | -0.1 | 2.3
